Test results as given in ChEMBL document CHEMBL2331212 (Bioorg Med Chem, 2013).
pKi: −log10 of the molar value. Where “and” joins values, the source holds several entries; their conditions need not be identical. Equal values may be shown once. Calls of active or inactive are those of the source. No cut-off for these calls is given here.

Assays:
[1] = molecular target: T1, D(4) dopamine receptor (Homo sapiens) (UniProt P21917); assay: Partial agonist activity at human D4.4 receptor expressed in CHO cells assessed as inhibition of forskolin-stimulated cAMP accumulation after 20 mins by luminescence assay relative to quinpirole; format: functional, cell-based
T1 sequence (whole entry): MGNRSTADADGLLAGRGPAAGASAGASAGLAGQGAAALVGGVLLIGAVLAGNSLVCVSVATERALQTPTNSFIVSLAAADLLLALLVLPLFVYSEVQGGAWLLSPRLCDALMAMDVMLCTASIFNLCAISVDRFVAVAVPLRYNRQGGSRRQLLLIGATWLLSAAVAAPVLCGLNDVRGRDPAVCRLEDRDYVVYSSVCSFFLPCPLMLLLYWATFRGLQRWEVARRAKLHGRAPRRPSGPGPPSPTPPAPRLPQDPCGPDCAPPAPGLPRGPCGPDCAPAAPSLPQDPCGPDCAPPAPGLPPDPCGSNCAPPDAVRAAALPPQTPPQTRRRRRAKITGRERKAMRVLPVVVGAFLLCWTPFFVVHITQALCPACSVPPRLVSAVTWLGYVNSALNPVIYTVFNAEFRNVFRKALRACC
Summary of the method: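 CHO cells expressing D4.4 were seeded 24 h ahead at 10,000 cells/well and washed with Krebs Ringer buffer, pH 7.4. Cells were exposed to graded compound concentrations with forskolin for 20 min at 25 °C. cAMP was read by cAMP-Glo luminescence, a PKA–luciferase readout. Quinpirole served as the reference full agonist. EC50 and Emax were taken from at least three experiments, each in triplicate.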

[2] = molecular target: D(1A) dopamine receptor (Bos taurus, UniProt Q95136); assay: Displacement of [3H]SCH23390 from dopamine D1 receptor in bovine striatum
Summary of the method: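 Bovine striatal homogenate was incubated with [3H]SCH 23390 and test compounds under the same binding conditions as the D2-family assays. Competition curves were fitted by sigmoid non-linear regression with logEC50 and Hill coefficient free. EC50 was converted to Ki by Cheng–Prusoff. Each experiment was run in triplicate.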

[3] = molecular target: T2, D(2) dopamine receptor (Homo sapiens, UniProt P14416); assay: Displacement of [3H]spiperone from human dopamine D2long receptor expressed in CHO cells; format: cell-based
[4] = molecular target: D(3) dopamine receptor (Homo sapiens, UniProt P35462); assay: Displacement of [3H]spiperone from human dopamine D3 receptor expressed in CHO cells; format: cell-based
[5] = molecular target: T3, D(4) dopamine receptor (Homo sapiens, UniProt P21917); assay: Displacement of [3H]spiperone from human dopamine D4.4 receptor expressed in CHO cells; format: cell-based
T3 sequence (P21917 whole entry): T1 sequence (whole entry)

[6] = molecular target: T2, D(2) dopamine receptor; assay: Displacement of [3H]spiperone from human dopamine D2short receptor expressed in CHO cells; format: cell-based
[7] = molecular target: T1, D(4) dopamine receptor (Homo sapiens); assay: Antagonist activity at human D4.4 receptor expressed in CHO cells assessed as inhibition of quinpirole-induced reduction in cAMP accumulation after 20 mins by luminescence assay; format: functional, cell-based

T2 sequence (P14416 whole entry): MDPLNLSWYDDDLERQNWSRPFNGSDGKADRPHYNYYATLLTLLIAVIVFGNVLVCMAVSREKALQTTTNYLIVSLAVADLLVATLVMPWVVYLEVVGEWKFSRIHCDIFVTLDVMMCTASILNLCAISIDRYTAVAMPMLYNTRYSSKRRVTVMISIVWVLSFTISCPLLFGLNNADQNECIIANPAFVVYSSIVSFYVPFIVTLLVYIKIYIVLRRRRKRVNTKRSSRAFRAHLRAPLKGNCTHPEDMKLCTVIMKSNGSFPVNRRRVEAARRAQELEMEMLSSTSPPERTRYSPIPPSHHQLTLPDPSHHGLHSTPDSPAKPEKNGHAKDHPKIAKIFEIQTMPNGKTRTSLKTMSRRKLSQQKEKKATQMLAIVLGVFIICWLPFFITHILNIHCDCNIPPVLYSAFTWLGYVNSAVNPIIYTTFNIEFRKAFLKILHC
Chain of D(3) dopamine receptor (P35462 whole entry): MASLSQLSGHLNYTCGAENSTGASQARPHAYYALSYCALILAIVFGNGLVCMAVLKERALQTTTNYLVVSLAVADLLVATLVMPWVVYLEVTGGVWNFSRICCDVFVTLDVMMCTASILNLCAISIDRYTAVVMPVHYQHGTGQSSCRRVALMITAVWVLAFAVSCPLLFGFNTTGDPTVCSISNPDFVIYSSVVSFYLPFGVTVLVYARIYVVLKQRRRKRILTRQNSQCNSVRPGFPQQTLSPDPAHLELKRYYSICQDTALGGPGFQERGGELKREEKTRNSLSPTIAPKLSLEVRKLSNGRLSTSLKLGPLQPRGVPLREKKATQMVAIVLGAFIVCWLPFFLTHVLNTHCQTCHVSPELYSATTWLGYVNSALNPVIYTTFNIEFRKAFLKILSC
Chain of D(1A) dopamine receptor (Q95136 whole entry): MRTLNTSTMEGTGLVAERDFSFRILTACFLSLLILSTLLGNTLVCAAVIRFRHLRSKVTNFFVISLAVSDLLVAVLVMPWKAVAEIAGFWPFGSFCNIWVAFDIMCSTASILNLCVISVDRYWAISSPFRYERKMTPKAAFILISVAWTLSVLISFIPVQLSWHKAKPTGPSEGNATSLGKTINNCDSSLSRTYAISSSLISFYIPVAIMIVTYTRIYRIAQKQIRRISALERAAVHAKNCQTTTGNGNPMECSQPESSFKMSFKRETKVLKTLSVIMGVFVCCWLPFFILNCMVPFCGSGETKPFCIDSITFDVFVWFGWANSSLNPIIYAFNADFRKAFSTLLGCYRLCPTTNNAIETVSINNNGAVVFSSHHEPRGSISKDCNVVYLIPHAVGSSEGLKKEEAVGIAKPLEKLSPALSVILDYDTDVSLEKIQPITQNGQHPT

## c1ccc(N2CCN(Cc3cnn(-c4ccccc4)c3)CC2)cc1
[1]
  Efficacy: 40%
[2]
  pKi: 5.80

## c1ccc(-n2cc(CN3CCN(c4cc5ccc4CCc4ccc(cc4)CC5)CC3)cn2)cc1
[3]
  pKi: 7.41
[4]
  pKi: 7.74
[2]
  pKi: 5.59
[5]
  pKi: 7.35
[6]
  pKi: 7.55

## NCCc1ccc(O)c(O)c1 [DOPAMINE]
[2]
  pKi: 6.36

## c1ccc(N2CCN(Cc3cnn(-c4cc5ccc4CCc4ccc(cc4)CC5)c3)CC2)cc1
[1]
  Efficacy: 19%
[3]
  pKi: 7.26 and 6.46
[4]
  pKi: 7.70 and 7.64
[2]
  pKi: 5.82 and 5.77
[5]
  pKi: 8.60 and 8.35
[7]
  inhibition: Active
[6]
  pKi: 7.48 and 6.62
